In ChEMBL document CHEMBL4152204, “Discovery of N-hydroxy-3-alkoxybenzamides as direct acid sphingomyelinase inhibitors using a ligand-based pharmacophore model” (Eur J Med Chem, 2018) one finds Activity, inhibition and viability data, which are given here for one compound.

For experiment [1], the system named is NIH3T3. The experiment is described as follows: Cytoprotective activity against UV-induced apoptosis in mouse NIH/3T3 cells assessed as necrotic cells at 20 uM preincubated for 20 hrs followed by UV irradiation for 5 mins and measured after 24 hrs by flow cytometric analysis (reference value: 1.5%). Type of experiment: functional.
Experiment [2] has as its system NIH3T3. The experiment is described as follows: Cytoprotective activity against UV-induced apoptosis in mouse NIH/3T3 cells assessed as early apoptotic cells at 60 uM preincubated for 20 hrs followed by UV irradiation for 5 mins and measured after 24 hrs by flow cytometric analysis (reference value: 79.5%). Type of experiment: functional.
In experiment [3] the test system is NIH3T3. Nature of the experiment: Inhibition of LPS-induced IL-8 production in mouse NIH/3T3 cells preincubated for 20 hrs followed by LPS-stimulation and measured after 6 hrs by ELISA. Type of experiment: functional, cell-based. The gist of the method: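 NIH3T3 cells (DMEM, 10% FBS) seeded at 2*10⁵ per well overnight, inhibitor 20 h, then LPS to 50 ng/mL for a further 6 h; IL-6 or IL-8 measured by ELISA; compared with LPS-only and control groups.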
In general terms: In an ELISA, binding on a coated surface is turned into a signal by an enzyme label.

In experiment [4] the test system is NIH3T3. Nature of the experiment: Cytoprotective activity against UV-induced apoptosis in mouse NIH/3T3 cells assessed as late apoptotic cells at 60 uM preincubated for 20 hrs followed by UV irradiation for 5 mins and measured after 24 hrs by flow cytometric analysis (reference value: 6.4%). Type of experiment: functional. In general terms: In flow cytometry, cells or beads pass a laser one at a time.

In experiment [5] the target is T1, Sphingomyelin phosphodiesterase (Mus musculus) (UniProt Q04519).
T1 sequence (whole entry): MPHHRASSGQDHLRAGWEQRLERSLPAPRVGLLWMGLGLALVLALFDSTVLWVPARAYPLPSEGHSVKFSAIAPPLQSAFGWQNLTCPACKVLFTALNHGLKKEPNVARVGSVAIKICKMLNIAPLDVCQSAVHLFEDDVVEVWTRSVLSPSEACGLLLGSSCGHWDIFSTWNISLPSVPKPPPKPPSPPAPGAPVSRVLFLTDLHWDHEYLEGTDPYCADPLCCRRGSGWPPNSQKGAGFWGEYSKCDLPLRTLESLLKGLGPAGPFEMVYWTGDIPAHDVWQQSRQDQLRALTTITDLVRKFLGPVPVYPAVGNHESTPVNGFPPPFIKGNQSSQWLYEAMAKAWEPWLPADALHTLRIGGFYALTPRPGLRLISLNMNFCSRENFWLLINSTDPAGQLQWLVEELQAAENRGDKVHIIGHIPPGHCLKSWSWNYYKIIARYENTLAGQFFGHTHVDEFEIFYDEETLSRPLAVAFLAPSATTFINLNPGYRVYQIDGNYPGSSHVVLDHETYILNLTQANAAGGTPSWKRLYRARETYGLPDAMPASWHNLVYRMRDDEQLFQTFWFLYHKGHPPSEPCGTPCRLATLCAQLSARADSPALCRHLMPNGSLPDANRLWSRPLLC
Nature of the experiment: Inhibition of UV-induced ceramide production in mouse NIH/3T3 cells assessed as ceramide level at 50 uM by LC-MS/MS analysis (reference value: 107.686 pmol/mg). It counts as cell-based. The gist of the method: (§1)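 Ceramide in the UV-apoptosis setup: NIH3T3 cells pretreated with inhibitor 20 h, UV 315 nm 0.29 mW/cm² 5 min, further 24 h with inhibitor; ceramide quantified (pmol/mg) by LC-MS-MS; amitriptyline as positive control; mean ± SD of three independent experiments.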

The test system of experiment [6] is NIH3T3. Nature of the experiment: Cytoprotective activity against UV-induced apoptosis in mouse NIH/3T3 cells assessed as necrotic cells at 40 uM preincubated for 20 hrs followed by UV irradiation for 5 mins and measured after 24 hrs by flow cytometric analysis (reference value: 1.5%). It counts as functional.
The subject of experiment [7] is NIH3T3. The experiment is described as follows: Cytoprotective activity against UV-induced apoptosis in mouse NIH/3T3 cells assessed as viable cells at 20 uM preincubated for 20 hrs followed by UV irradiation for 5 mins and measured after 24 hrs by flow cytometric analysis (reference value: 12.6%). Type of experiment: functional. The conditions noted are these: NIH3T3, light or radiation study, read-out: Activity.

The target in experiment [8] is T1, Sphingomyelin phosphodiesterase (Mus musculus). The experiment is described as follows: Inhibition of UV-induced ceramide production in mouse NIH/3T3 cells by LC-MS/MS analysis. Type of experiment: cell-based. In outline:
as §1

Experiment [9] has as its system NIH3T3. Nature of the experiment: Cytoprotective activity against UV-induced apoptosis in mouse NIH/3T3 cells assessed as necrotic cells at 10 uM preincubated for 20 hrs followed by UV irradiation for 5 mins and measured after 24 hrs by flow cytometric analysis (reference value: 1.5%). It counts as functional.
Experiment [10] concerns NIH3T3. The experiment is described as follows: Cytoprotective activity against UV-induced apoptosis in mouse NIH/3T3 cells assessed as late apoptotic cells at 40 uM preincubated for 20 hrs followed by UV irradiation for 5 mins and measured after 24 hrs by flow cytometric analysis (reference value: 6.4%). Type of experiment: functional.
Experiment [11] concerns NIH3T3. Nature of the experiment: Cytoprotective activity against UV-induced apoptosis in mouse NIH/3T3 cells assessed as viable cells at 10 uM preincubated for 20 hrs followed by UV irradiation for 5 mins and measured after 24 hrs by flow cytometric analysis (reference value: 12.6%). It counts as functional. The conditions noted are these: NIH3T3, light or radiation study, read-out: Activity.

In experiment [12] the target is T1, Sphingomyelin phosphodiesterase (Mus musculus). The experiment is described as follows: Inhibition of acid sphingomyelinase in mouse NIH/3T3 cells assessed as decrease in ceramide levels after 20 hrs by LC-MS/MS analysis. It counts as cell-based. The gist of the method:
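NIH3T3 cells in DMEM with 10% FBS, 37 °C, 5% CO₂; at 90% confluence given fresh medium plus inhibitor (5, 10, 20 µM) for 20 h; total ceramides and sphingomyelin quantified by LC-MS-MS versus untreated control; mean ± SD of three independent experiments, Student's t-test.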

Experiment [13] addresses T2, Sphingomyelin phosphodiesterase (Homo sapiens) (UniProt P17405).
T2 sequence (whole entry): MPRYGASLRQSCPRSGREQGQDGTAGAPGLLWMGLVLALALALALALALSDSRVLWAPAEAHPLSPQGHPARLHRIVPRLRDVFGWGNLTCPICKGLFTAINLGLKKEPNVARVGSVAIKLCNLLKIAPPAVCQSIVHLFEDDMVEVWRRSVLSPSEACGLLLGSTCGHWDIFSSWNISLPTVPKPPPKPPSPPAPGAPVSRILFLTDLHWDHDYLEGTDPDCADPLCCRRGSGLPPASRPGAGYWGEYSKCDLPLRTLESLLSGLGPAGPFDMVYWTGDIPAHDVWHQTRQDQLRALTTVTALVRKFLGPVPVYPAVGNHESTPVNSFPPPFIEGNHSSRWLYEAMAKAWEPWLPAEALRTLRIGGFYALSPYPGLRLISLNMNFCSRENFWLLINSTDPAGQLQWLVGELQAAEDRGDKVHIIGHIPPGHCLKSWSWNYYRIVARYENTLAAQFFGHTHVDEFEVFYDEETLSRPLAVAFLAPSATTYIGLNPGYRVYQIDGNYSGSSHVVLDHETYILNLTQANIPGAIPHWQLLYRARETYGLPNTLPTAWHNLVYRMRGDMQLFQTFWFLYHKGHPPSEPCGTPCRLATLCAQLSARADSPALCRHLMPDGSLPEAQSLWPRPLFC
The experiment is described as follows: Competitive inhibition of acid sphingomyelinase in human HuH7 cell lysate using varying levels of NBD-sphingomyelin as substrate at 0.5 to 5 uM after 30 mins by Lineweaver-Burk analysis. The conditions noted are these: in the assay text read “after 10 mins” for “after 30 mins”. The gist of the method: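 Kinetics using the lysate ASM protocol, NBD-SM at 1.35, 1.89, 2.70, 4.54 and 13.5 µM per inhibitor level (0.5, 1.0, 5 µM); reaction stopped after 10 min; NBD-ceramide quantified by HPLC against a standard curve; Lineweaver-Burk plots by linear regression; triplicate.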

In experiment [14] the test system is NIH3T3. The experiment is described as follows: Cytoprotective activity against UV-induced apoptosis in mouse NIH/3T3 cells assessed as early apoptotic cells at 20 uM preincubated for 20 hrs followed by UV irradiation for 5 mins and measured after 24 hrs by flow cytometric analysis (reference value: 79.5%). Type of experiment: functional.

The source made the active and inactive calls. The rule behind the calls is not given here.

Regarding `CCCCCCCCCCOc1cc(C(=O)NO)ccc1OC`, the Activity in experiment [1] is 0.2%; in [2], 55.7%; in experiment [4], 7.5%; in experiment [5], 106 pmol/mg; in experiment [6] it was 0.1%; in experiment [9] it was 0%. For the same compound, the Activity turned out to be 7.9% in experiment [10] and 36.8% in experiment [14]. Also, the inhibition entry in experiment [3], in experiment [8] and in experiment [12] was “Dose-dependent effect” in each case. Also, in experiment [7], the viability at 20 µM stood at 54.7%. The viability at 10 µM in [11] worked out at 46.9%. The inhibition entry in experiment [13] is “Active”.
